From ChEMBL document CHEMBL3352556, “Neural cell activation by phenolic compounds from the Siberian larch (Larix sibirica)” (J Nat Prod, 2014)
The source made the active and inactive calls. The rule behind the calls is not given here.

Assays:
Astrocyte = assay: Reduction in migration of C57BL/6J mouse brain astrocytes assessed as distance of migration at 100 nM after 8 to 48 hrs by scratch injury assay (reference value: 700 um); format: functional
[1] = Induction of neurite outgrowth in C57BL/6J mouse primary cerebellar neurons at 100 nM after 24 hrs by microscopy relative to DMSO-treated control; format: functional
Summary of the method: (§1)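 Cerebellar granule neurons from 6- to 8-day-old mice were plated at 2.5 × 10^4 cells/well on PLL in defined serum-free medium. Compound (100 pM–1 μM; 0.1% DMSO final, DMSO control) was added 1 h post-seeding and cells were fixed at 24 h. Neurite length was measured by microscopy. Duplicates, ≥100 cells per treatment, 3 independent experiments, mean ± SEM.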

[2] = Stimulation of process formation/elongation of C57BL/6J mouse Schwann cells at 100 pM to 100 nM after 24 hrs by microscopy relative to DMSO-treated control; format: functional
Summary of the method: (§2)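 Schwann cells from dorsal root ganglia of 6- to 8-day-old mice were seeded at 1.25 × 10^4 cells/well on PLL and cultured serum-free. Compound (0.1% DMSO final; DMSO control) was added 1 h after seeding and cells were fixed at 24 h. Process length was measured microscopically. Duplicates, ≥100 cells per treatment, 3 independent experiments, mean ± SEM.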

[3] = Induction of migration of C57BL/6J mouse cerebellar primary neuron assessed as cell population migrating to 151- 300 um at 100 nM after 48 hrs by microscopy (reference value: 25 %); format: functional
[4] = Cytotoxicity against C57BL/6J mouse Schwann cells at 1 uM after 24 hrs by microscopy; format: cell-based
[5] = Cytotoxicity against C57BL/6J mouse primary cerebellar neurons assessed as reduction in cell viability at 1 uM after 24 hrs by microscopy
[6] = Induction of migration of C57BL/6J mouse cerebellar primary neuron assessed as cell population migrating to >301 um at 100 nM after 48 hrs by microscopy (reference value: 3 %); format: functional
Mus musculus [7] = organism: Mus musculus; assay: Induction of neurite outgrowth in C57BL/6J mouse motoneurons at 500 nM after 24 hrs by microscopy; format: functional
Summary of the method: (§3)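 Motoneurons came from spinal cords of E14.5 mice, were seeded at 1.25 × 10^4 cells/well on poly-L-ornithine and cultured serum-free. Compound was added 1 h after seeding (0.1% DMSO final; DMSO control) and cells were fixed at 24 h. Neurite length was measured microscopically. Duplicates, ≥100 cells per treatment, 3 independent experiments, mean ± SEM.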

Schwann [8] = assay: Stimulation of process formation/elongation of C57BL/6J mouse Schwann cells after 24 hrs by microscopy; format: functional, cell-based; summary of the method: as §2
[9] = Induction of migration of C57BL/6J mouse cerebellar primary neuron assessed as cell population migrating to 1- 150 um at 100 nM after 48 hrs by microscopy (reference value: 72 %); format: functional
Mus musculus [10] = organism: Mus musculus; assay: Induction of neurite outgrowth in C57BL/6J mouse primary cerebellar neurons after 24 hrs by microscopy; format: functional; summary of the method: as §1
Mus musculus [11] = organism: Mus musculus; assay: Induction of neurite outgrowth in C57BL/6J mouse motoneurons at 1 to 200 nM after 24 hrs by microscopy; format: functional; summary of the method: as §3
[12] = Induction of migration of C57BL/6J mouse cerebellar primary neuron at 100 nM after 48 hrs by microscopy relative to DMSO-treated control; format: functional
Schwann [13] = assay: Stimulation of process formation/elongation of C57BL/6J mouse Schwann cells at 1 uM after 24 hrs by microscopy; format: functional, cell-based; summary of the method: as §2
[14] = Induction of neurite outgrowth in C57BL/6J mouse dorsal root ganglion neurons at 100 nM after 24 hrs by microscopy relative to DMSO-treated control; format: functional, DRG neuron
Summary of the method: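 Dorsal root ganglion neurons from 6- to 8-day-old mice were seeded at 1.25 × 10^4 cells/well on PLL in serum-free culture. 100 nM compound (0.1% DMSO final) was added 1 h after seeding. Cells were fixed after 24 h and neurite length was measured by microscopy versus DMSO control. Duplicates, ≥100 cells per treatment, 3 independent experiments, mean ± SEM.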

## COc1cc(C[C@@H](CO)[C@H](CO)Cc2ccc(O)c(OC)c2)ccc1O [(+)-SECOISOLARICIRESINOL]
Astrocyte
  Activity: 500 µm
[1]
  fold change (FC): 1.6
[2]
  fold change (FC): 1.8
[3]
  Activity: 27%
[4]
  Activity: Non-toxic
[5]
  Activity: Non-toxic
[6]
  Activity: 8%
Mus musculus [7]
  Activity: inactive
Schwann [8]
  Activity: Dose-dependent effect
[9]
  Activity: 65%
Mus musculus [10]
  Activity: Dose-dependent effect
Mus musculus [11]
  Activity: Active
[12]
  fold change (FC): 1.2
Schwann [13]
  Activity: inactive

## O=C1c2c(O)cc(O)cc2O[C@H](c2ccc(O)c(O)c2)[C@H]1O [(+)-TAXIFOLIN]
Astrocyte
  Activity: 500 µm
[1]
  fold change (FC): 1.6
[2]
  fold change (FC): 1.9
[3]
  Activity: 29%
[4]
  Activity: Non-toxic
[5]
  Activity: Non-toxic
[6]
  Activity: 12%
Mus musculus [7]
  Activity: inactive
Schwann [8]
  Activity: Dose-dependent effect
[9]
  Activity: 59%
Mus musculus [10]
  Activity: Dose-dependent effect
Mus musculus [11]
  Activity: Active
[14]
  fold change (FC): 1.7
[12]
  fold change (FC): 1.4
Schwann [13]
  Activity: inactive

## COc1cc([C@H]2c3cc(O)c(OC)cc3C[C@@H](CO)[C@@H]2CO)ccc1O [ISOLARICIRESINOL]
Astrocyte
  Activity: 500 µm
[1]
  fold change (FC): 1.6
[2]
  fold change (FC): 1.8
[3]
  Activity: 24%
[4]
  Activity: Non-toxic
[5]
  Activity: Non-toxic
[6]
  Activity: 8%
Mus musculus [7]
  Activity: inactive
Schwann [8]
  Activity: Dose-dependent effect
[9]
  Activity: 68%
Mus musculus [10]
  Activity: Dose-dependent effect
Mus musculus [11]
  Activity: Active
[12]
  fold change (FC): 1.2
Schwann [13]
  Activity: inactive
